{"source": "ChEMBL document CHEMBL4376891", "about": "“Benzenesulfonamide Derivatives as Calcium/Calmodulin-Dependent Protein Kinase Inhibitors and Antiviral Agents against Dengue and Zika Virus Infections” (J Med Chem, 2020)", "key": {"Zika virus [1]": {"system": "Zika virus", "test": "Antiviral activity against Zika virus infected in human BE(2)-C cells assessed as NS3 protein expression at 6.25 uM incubated for 48 hrs by Western blot analysis (reference value: 100%)", "format": "functional", "in_short": "(§1)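 BE(2)C cells were infected with ZIKV PRVABC59 at MOI 0.1 for 48 h, with or without compound at increasing concentrations. Viral protein was immunoblotted with actin as loading control. The band-density ratio was given as % of the solvent control. Mean ± SD, 3 independent experiments.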"}, "Zika virus [2]": {"system": "Zika virus", "test": "Antiviral activity against Zika virus infected in human BE(2)-C cells assessed as NS3 protein expression at 6.25 uM treated during 0 to 3 hrs post infection by Western blot analysis (reference value: 100%)", "format": "functional", "in_short": "(§2)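 Time-of-addition design: BE(2)C cells were infected with DENV-2 or ZIKV at MOI 1. Compound at 3.125 or 6.25 μM was present either during adsorption (0–3 hpi) or afterward (3–24 hpi). Viral protein was immunoblotted against actin, with the ratio as % of the solvent control.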"}, "Zika virus [3]": {"system": "Zika virus", "test": "Antiviral activity against fluorescently labeled Zika virus infected in human BE(2)-C cells at 3.125 uM by confocal microscopy", "format": "functional, organism-based", "in_short": "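DENV-2 or ZIKV was concentrated and labeled with atto-647N dye. BE(2)C cells were pretreated with solvent or 3.125 µM, then incubated at 37 °C with labeled DENV-2 for 30 min or ZIKV for 60 min. Cells were fixed in 4% paraformaldehyde, membranes stained with WGA-488, and intracellular virus signal imaged by confocal microscopy.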"}, "dengue virus type 2 [4]": {"system": "dengue virus type 2", "test": "Antiviral activity against Dengue virus 2 infected in human HMC3 cells assessed as reduction in viral progeny production at 1.56 to 12.5 uM incubated for 48 hrs by Virus titer assay", "format": "functional, organism-based", "in_short": "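Human microglial HMC3 cells in MEM with 10% FBS were infected with DENV-2 PL046 at MOI 0.1 for 48 h in the presence of noncytotoxic compound concentrations. Progeny virus was titrated by plaque assay on BHK-21 cells, expressed as log PFU/mL.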"}, "dengue virus type 2 [5]": {"system": "dengue virus type 2", "test": "Antiviral activity against Dengue virus 2 infected in human BE(2)-C cells assessed as reduction in NS3 protein expression at 3.125 to 6.25 uM treated during 0 to 3 hrs post infection by Western blot analysis", "format": "functional, organism-based", "in_short": "as §2"}, "dengue virus type 2 [6]": {"system": "dengue virus type 2", "test": "Antiviral activity against Dengue virus 2 infected in human BE(2)-C cells assessed as reduction in viral entry at 3.125 to 6.25 uM incubated for 90 mins by plaque-forming assay relative to control", "format": "functional", "parameters": "scale not given: the % may be the effect or the level left", "in_short": "(§3)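 Virus entry: BE(2)C cells were incubated with DENV-2 or ZIKV for 90 min at 4 °C and washed cold. Cells were then treated with 3.125 or 6.25 μM compound at 37 °C for 1 h. Non-internalized virus was inactivated with 0.1 M glycine, pH 3, for 5 min. Cells were lysed by needle passage, and internalized virus was titrated by plaque assay. Mean ± SD, n = 3.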"}, "dengue virus type 2 [7]": {"system": "dengue virus type 2", "test": "Antiviral activity against Dengue virus 2 infected in human BE(2)-C cells transfected with shCaMKIIalpha assessed as NS3 protein expression at 6.25 uM incubated for 48 hrs by Western blot analysis (reference value: 100%)", "format": "functional"}, "Zika virus [8]": {"system": "Zika virus", "test": "Antiviral activity against Zika virus infected in human BE(2)-C cells assessed as NS3 protein expression at 0.78 uM incubated for 48 hrs by Western blot analysis (reference value: 100%)", "format": "functional", "in_short": "as §1"}, "Zika virus [9]": {"system": "Zika virus", "test": "Antiviral activity against Zika virus infected in human BE(2)-C cells assessed as NS3 protein expression at 1.56 uM incubated for 48 hrs by Western blot analysis (reference value: 100%)", "format": "functional", "in_short": "as §1"}, "dengue virus type 2 [10]": {"system": "dengue virus type 2", "test": "Antiviral activity against Dengue virus 2 infected in human BE(2)-C cells assessed as NS3 protein expression at 6.25 uM treated during 0 to 3 hrs post infection by Western blot analysis (reference value: 100%)", "format": "functional", "in_short": "as §2"}, "dengue virus type 2 [11]": {"system": "dengue virus type 2", "test": "Antiviral activity against DENV-2 NGC-N infected in Stat1-/- mouse assessed as overall mouse survival at 8 mg/kg, po dosed immediately following viral infection followed by daily dosing for 6 days (reference value: 0%)", "format": "functional", "conditions": "144 h"}, "Influenza A virus": {"system": "Influenza A virus", "test": "Antiviral activity of Influenza A virus (H1N1) infected in human HMC3 cells assessed as reduction in nucleoprotein protein expression at 0.781 to 12.5 uM incubated for 24 hrs by immunofluorescence microscopy", "format": "functional, organism-based"}, "dengue virus type 2 [12]": {"system": "dengue virus type 2", "test": "Antiviral activity against Dengue virus 2 infected in human BE(2)-C cells assessed as suppression of viral-induced CaMKIIalpha activation at 3.125 uM incubated for 4 hrs by confocal microscopy", "format": "functional, organism-based"}, "Zika virus [13]": {"system": "Zika virus", "test": "Antiviral activity against Zika virus infected in human BE(2)-C cells assessed as reduction in viral entry at 3.125 to 6.25 uM incubated for 90 mins by plaque-forming assay relative to control", "format": "functional", "parameters": "scale not given: the % may be the effect or the level left", "in_short": "as §3"}, "Zika virus [14]": {"system": "Zika virus", "test": "Antiviral activity against Zika virus infected in human BE(2)-C cells assessed as NS3 protein expression at 3.125 uM treated during 0 to 3 hrs post infection by Western blot analysis (reference value: 100%)", "format": "functional", "in_short": "as §2"}, "dengue virus type 2 [15]": {"system": "dengue virus type 2", "test": "Antiviral activity against DENV-2 NGC-N infected in Stat1-/- mouse assessed as improvement in mouse survival by measuring median survival time at 2 mg/kg, po dosed 8 hrs after infection and ending at day 6 after infection (8 hrs delay) (reference value: 10 days)", "format": "functional"}, "dengue virus type 2 [16]": {"system": "dengue virus type 2", "test": "Antiviral activity against Dengue virus 2 infected in human BE(2)-C cells transfected with shCaMKIIalpha assessed as NS3 protein expression at 3.125 uM incubated for 48 hrs by Western blot analysis (reference value: 100%)", "format": "functional"}, "Zika virus [17]": {"system": "Zika virus", "test": "Antiviral activity against Zika virus infected in human BE(2)-C cells transfected with shLacZ assessed as NS3 protein expression at 3.125 uM incubated for 48 hrs by Western blot analysis (reference value: 100%)", "format": "functional"}, "BE(2)-C [18]": {"system": "BE(2)-C", "test": "Cytotoxicity against human BE(2)-C cells assessed as reduction in cell viability up to 12.5 uM incubated overnight by trypan blue assay relative to control", "format": "cell-based", "in_short": "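Viable BE(2)C cell number after overnight exposure to compound up to 12.5 μM, counted by trypan blue exclusion; expressed as percent of solvent control, mean ± SD of 3 independent experiments.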"}, "BE(2)-C [19]": {"system": "BE(2)-C", "test": "Cytotoxicity against human BE(2)-C cells assessed as reduction in cell viability up to 12.5 uM incubated overnight by LDH assay relative to control", "format": "cell-based", "in_short": "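BE(2)C cells (RPMI 1640, 10% FBS) exposed overnight to compound at concentrations up to 12.5 μM; XTT (proliferation) or LDH release (cytotoxicity) read by absorbance at 490 nm. Values normalized to solvent control (%), mean ± SD of 3 independent experiments.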"}, "Zika virus [20]": {"system": "Zika virus", "test": "Antiviral activity against Zika virus infected in Stat1-/- mouse assessed as delay in virus-induced mouse mortality at 4 mg/kg/day, po dosed immediately following viral infection followed by daily dosing for 6 days (reference value: 13 days)", "format": "functional, organism-based"}, "dengue virus type 2 [21]": {"system": "dengue virus type 2", "test": "Antiviral activity against DENV-2 NGC-N infected in Stat1-/- mouse assessed as improvement in overall mouse survival at 4 mg/kg, po dosed 8 hrs after infection and ending at day 6 after infection (8 hrs delay) relative to control", "format": "functional"}, "dengue virus type 2 [22]": {"system": "dengue virus type 2", "test": "Antiviral activity against Dengue virus 2 infected in human BE(2)-C cells transfected with shLacZ assessed as NS3 protein expression at 3.125 uM incubated for 48 hrs by Western blot analysis (reference value: 100%)", "format": "functional"}}, "note": "Calls of active or inactive are those of the source. No cut-off for these calls is given here.", "data": [{"smiles": "COc1ccc(S(=O)(=O)N(CCCC(=O)C2CCCCCC2)c2ccccc2)cc1", "values": [{"measurement": "Activity", "setting": "Zika virus [1]", "result": 4.1, "unit": "%"}, {"measurement": "Activity", "setting": "Zika virus [2]", "result": 20.1, "unit": "%"}, {"measurement": "Activity", "setting": "Zika virus [3]", "result": "Active"}, {"measurement": "Activity", "setting": "dengue virus type 2 [4]", "result": "Active"}, {"measurement": "Activity", "setting": "dengue virus type 2 [5]", "result": "Dose-dependent effect"}, {"measurement": "Activity", "setting": "dengue virus type 2 [6]", "result": "<=70%"}, {"measurement": "Activity", "setting": "dengue virus type 2 [7]", "result": 75.4, "unit": "%"}, {"measurement": "Activity", "setting": "Zika virus [8]", "result": 89.6, "unit": "%"}, {"measurement": "Activity", "setting": "Zika virus [9]", "result": 62.2, "unit": "%"}, {"measurement": "Activity", "setting": "dengue virus type 2 [10]", "result": 27.3, "unit": "%"}, {"measurement": "survival at 8 mg/kg", "setting": "dengue virus type 2 [11]", "result": 60, "unit": "%"}, {"measurement": "Activity", "setting": "Influenza A virus", "result": "Active"}, {"measurement": "Activity", "setting": "dengue virus type 2 [12]", "result": "Active"}, {"measurement": "Activity", "setting": "Zika virus [13]", "result": 80, "unit": "%"}, {"measurement": "Activity", "setting": "Zika virus [14]", "result": 60.1, "unit": "%"}, {"measurement": "MST", "setting": "dengue virus type 2 [15]", "result": 14, "unit": "days"}, {"measurement": "Activity", "setting": "dengue virus type 2 [16]", "result": 95.1, "unit": "%"}, {"measurement": "Activity", "setting": "Zika virus [17]", "result": 102, "unit": "%"}, {"measurement": "Activity", "setting": "BE(2)-C [18]", "result": "Non-Toxic"}, {"measurement": "Activity", "setting": "BE(2)-C [19]", "result": "Non-Toxic"}, {"measurement": "Activity", "setting": "Zika virus [20]", "result": "inactive"}, {"measurement": "Activity", "setting": "dengue virus type 2 [21]", "result": 40, "unit": "%"}, {"measurement": "Activity", "setting": "dengue virus type 2 [22]", "result": 62.2, "unit": "%"}]}]}
